Results: ChEMBL document CHEMBL3272115, “Synthesis and microbiological activities of beta-(1-chloro-2-naphthyl) alanine and beta-(1-bromo-2-naphthyl) alanine” (1976)
Converted amounts (≈) assume the structure as drawn. The source made the active and inactive calls. The calls are words filed in the database; no cut-off is given here.

Experiments:
[1] = system: Leuconostoc mesenteroides subsp. dextranicum; test: (§1) Antimicrobial activity against Leuconostoc dextranicum ATCC 8086 after 18 hrs by spectrophotometry in presence of 40 ug/ml each of phenylalanine,tyrosine and tryptophan; format: functional
[2] = system: Lactiplantibacillus plantarum; test: Antimicrobial activity against Lactobacillus plantarum ATCC 8014 after 18 hrs by spectrophotometry; format: functional; conditions: ATCC 8014, 18 h
Procedure, shortened: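 Basal lactic-acid-bacteria medium with 0.2 µg/ml calcium pantothenate and 0.02 µg/ml pantethine; phenylalanine and tyrosine omitted, and tryptophan lowered to 3 µg/ml; for this strain, Phe and Tyr at 1 µg/ml. Aqueous stock (1 mg/ml) serially diluted, up to 200 µg/ml. Incubated at 30° for 18 h. Absorbance read at 625 nm versus an uninoculated blank. MIC from at least six repeats.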

[3] = Antimicrobial activity against Leuconostoc dextranicum ATCC 8086 after 18 hrs by spectrophotometry; format: functional, Leuconostoc mesenteroides subsp. dextranicum; conditions: Leuconostoc mesenteroides, ATCC 8086, 18 h
Procedure, shortened: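 Basal lactic-acid-bacteria medium with 0.2 µg/ml calcium pantothenate and 0.02 µg/ml pantethine; Phe and Tyr omitted, Trp at 3 µg/ml; phosphate raised fourfold and 100 µg/ml glutamine added. Aqueous stock (1 mg/ml) serially diluted, up to 200 µg/ml. Incubated at 30° for 18 h. Turbidity read at 625 nm against an uninoculated blank. MIC from at least six repeats.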

[4] = system: Lactiplantibacillus plantarum; test: Antimicrobial activity against Lactobacillus plantarum ATCC 8014 after 18 hrs by spectrophotometry in presence of 40 ug/ml each of phenylalanine,tyrosine and tryptophan; format: functional
[5] = system: Escherichia coli; test: Antimicrobial activity against Escherichia coli ATCC 9723 after 16 hrs by spectrophotometry; format: functional; conditions: ATCC 9723, 16 h
Procedure, shortened: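 Stock of 10 mg in 10 ml sterile water (slight warming), serially diluted into autoclaved medium tubes, tested up to 200 µg/ml. Incubated at 37° for 16 h after inoculation. Turbidity read at 625 nm against an uninoculated medium blank. MIC taken as the minimum inhibitory concentration, with controls and at least six repeat assays.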

[6] = as §1; format: functional, Leuconostoc mesenteroides subsp. dextranicum; conditions: Leuconostoc mesenteroides, ATCC 8086, 18 h

SMILES	MIC [1]	MIC [3]	MIC [5]	MIC [6]	MIC [2]	MIC [4]	MIC ([4]; ATCC 8014, 18 h)
NC(Cc1ccc2ccccc2c1Br)C(=O)O (racemic)	Active	200 µg/mL (≈ 680 µM)	200 µg/mL (≈ 680 µM)		200 µg/mL (≈ 680 µM)	Active	
NC(Cc1cccc2ccccc12)C(=O)O (stereo not drawn)	Active	200 µg/mL (≈ 929 µM)	> 200 µg/mL		200 µg/mL (≈ 929 µM)	Active	
NC(Cc1ccc2ccccc2c1)C(=O)O (stereo not drawn)		> 200 µg/mL	> 200 µg/mL		> 200 µg/mL		

More lines, main results first:

MIC [1]	MIC [3]	MIC [5]	MIC [6]	SMILES	MIC [2]	MIC [4]	MIC ([4]; ATCC 8014, 18 h)
Active	20 µg/mL (≈ 80.1 µM)	> 200 µg/mL		NC(Cc1ccc2ccccc2c1Cl)C(=O)O (racemic)	20 µg/mL (≈ 80.1 µM)	Active	
	6 µg/mL (≈ 27.8 µM)	2 µg/mL (≈ 9.27 µM)	200 µg/mL	NC(Cc1ccc(O)cc1Cl)C(=O)O (stereo not drawn)	0.6 µg/mL (≈ 2.78 µM)		200 µg/mL
